An excerpt weighted towards active compounds, which were near 2.8% of everything screened.
NPY-Y1 PAM-ag – potentiators or agonists of human neuropeptide Y receptor Y1 | P25929 | NPY-Y1 expressing cells, potentiator/agonist activation | activation, % at 3.6 µM | 220,000 tested, 0.37% active | AID 1304; in the data active = activation above about 33%, passing the limit was not always enough;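 also: cells stimulated with NPY at EC10 then isoproterenol at EC100; 0% = low agonist plus stimulus and 100% = saturating agonist plus stimulus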
Target sequence (P25929 whole entry, looked up): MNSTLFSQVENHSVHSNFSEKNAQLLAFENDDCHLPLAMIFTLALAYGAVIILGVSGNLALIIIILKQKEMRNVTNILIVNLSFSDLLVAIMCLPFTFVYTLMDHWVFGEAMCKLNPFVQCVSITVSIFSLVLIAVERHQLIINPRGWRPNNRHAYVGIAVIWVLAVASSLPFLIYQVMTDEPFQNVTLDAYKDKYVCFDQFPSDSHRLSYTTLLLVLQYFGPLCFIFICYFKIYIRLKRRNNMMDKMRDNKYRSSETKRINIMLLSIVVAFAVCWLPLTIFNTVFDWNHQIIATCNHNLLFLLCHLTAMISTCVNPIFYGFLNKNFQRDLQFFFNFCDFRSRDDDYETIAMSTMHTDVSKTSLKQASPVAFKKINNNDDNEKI
NPY2 pot ag – potentiates or activates human NPY-Y2 receptor; P49146; cells expressing NPY-Y2, potentiator/agonist read-out; 220,000 tested, 0.45% active; AID 1359; activation, % at 3.6 µM; in the data active = activation above about 27%;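 also: cells stimulated with NPY near EC25 plus isoproterenol at EC100; 0% = vehicle plus submaximal agonist and 100% = vehicle plus saturating agonist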
Target sequence (P49146 whole entry, looked up): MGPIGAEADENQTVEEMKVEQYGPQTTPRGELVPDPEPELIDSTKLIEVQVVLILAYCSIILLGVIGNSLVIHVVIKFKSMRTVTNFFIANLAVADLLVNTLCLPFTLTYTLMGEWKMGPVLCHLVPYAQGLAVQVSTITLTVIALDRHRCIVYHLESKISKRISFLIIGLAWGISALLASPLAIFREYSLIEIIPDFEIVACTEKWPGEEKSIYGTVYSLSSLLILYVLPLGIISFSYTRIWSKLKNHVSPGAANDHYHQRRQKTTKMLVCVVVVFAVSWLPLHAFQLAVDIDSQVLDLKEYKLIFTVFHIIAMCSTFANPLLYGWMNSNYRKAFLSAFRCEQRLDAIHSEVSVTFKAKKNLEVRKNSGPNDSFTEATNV
NPY Y1 blocker – NPY-Y1 (human) receptor antagonism | inhibition, % at 3.6 µM | AID 1040 | HEK293-CNG Y1 cells, membrane potential fluorescence; NPY at EC95, then isoproterenol | 200,000 tested, 1% active | P25929;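 active = inhibition above the campaign mean inhibition of all tested compounds plus 3 SD, cut at about 20% in these data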;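 also: 0% = DMSO wells given NPY plus isoproterenol and 100% = isoproterenol alone without NPY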
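Benchmarks – high control isoproterenol alone, low control NPY with isoproterenol · Material – HEK293 Y1/CNG channel cell line · Times – dye 3 h, compound 60 min room temperature, stimulation 45 min · Probe or stimulus – NPY (25 nM), isoproterenol (1 µM), Ro 20-1724 (25 µM) · Evaluation – % inhibition of NPY effect · Signal – fluorescence, membrane potential probe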
Measles CPE – protection of cells from measles virus | Measles virus-infected cells, CPE protection, absorbance | protection (pct of control), % at 4 µM | 140,000 tested, 1.5% active; in the data active = protection mostly above about 24%, no sharp cut-off; inactive = mostly below about 26%
NPY-Y2 antag – blocks the human neuropeptide Y Y2 receptor | NPY-Y2 expressing cells, antagonist mode | inhibition, % at 2.7 µM | 140,000 tested, 0.99% active; in the data active = inhibition above about 17%;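 also: 0% = vehicle with agonist challenge and 100% = reference antagonist with challenge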
Rad51 HR inh – Rad51 (human) homologous recombination inhibition. 200,000 tested, 0.085% active. hRad51 DNA strand exchange, fluorescence dequenching. Q06609. inhibition, % at 10 µM;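 active = inhibition above 40% at the single screening dose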;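 also: 0% = DMSO control wells and 100% = blanks with heterologous ssDNA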
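System: hRad51 filaments on single-stranded DNA; reagent: Fluorescein- and BHQ1-tagged 47-mer duplex; compound dosing: one concentration, 10 µM final; timing: filaments 15 min 37 °C, then compound 30 min; measured by: fluorescein emission 520 nm, excitation 485 nm; benchmarks: per-plate controls and blanks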
NPY-Y1 confirm – confirmation of human NPY-Y1 receptor potentiators or agonists; shares compounds with NPY-Y1 PAM-ag; activation, % at 3.6 µM; cell-based NPY-Y1 potentiator/agonist assay; 280 tested, 20% active; in the data active = activation above about 45%;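 also: cells challenged with NPY at its EC10 plus isoproterenol stimulus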
NPY-Y2 counter – NPY-Y2 potentiation or agonism as NPY-Y1 counter-screen. shares compounds with NPY-Y1 PAM-ag. HEK293-CNG cells, membrane-potential fluorescence (FLIPR), 1536-well. 280 tested, 20% active. AID 1649. activation, % at 3.6 µM
NPY-Y1 ag – activates human NPY-Y1, counter-screen for NPY-Y1 potentiators; HEK293 Y1-CNGC, membrane potential fluorescence, agonist mode; shares compounds with NPY-Y1 PAM-ag; 280 tested, 50% active; activation, % at 3.6 µM;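 active = percent activation above the mean of DMSO-only control wells plus 3 SD of those wells, cut at about 18% in these data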;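 also: cells challenged with isoproterenol plus Ro 20-1724 with no NPY in test wells; Y1 agonism lowers isoproterenol-driven cAMP and reduces probe fluorescence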
NPY-Y2 agonist – activates human NPY-Y2, counter-screen for NPY-Y1 hits. shares compounds with NPY-Y1 PAM-ag. HEK293 Y2-CNGC, membrane potential fluorescence, agonist mode. activation, % at 3.6 µM. AID 1698. 280 tested, 67% active;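 active = activation above the solvent-only control wells' mean plus 3 SD, cut at about 11% in these data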;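 also: 0% = DMSO with isoproterenol and 100% = 40 nM NPY maximal response; agonism lowers cAMP so well fluorescence drops in active wells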
CNGC inh 2 – blocks cyclic nucleotide gated channel in NPY-Y1 counter-screen; HEK293-CNG parental, isoproterenol cAMP, membrane potential fluorescence; 280 tested, 42% active; AID 1704; shares compounds with NPY-Y1 PAM-ag; inhibition, % at 3.6 µM;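 active = inhibition above the mean of stimulated solvent-only control wells plus 3 SD, cut at about 22% in these data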;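 also: 0% = isoproterenol-stimulated DMSO wells and 100% = unstimulated DMSO wells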
NPY-Y2 confirm – confirmation of human NPY-Y2 receptor potentiators or agonists | cell-based NPY-Y2 potentiator/agonist assay | shares compounds with NPY2 pot ag | activation, % at 3.6 µM | 450 tested, 20% active
NPY-Y1 counter – potentiates or activates NPY-Y1, counter-screen for NPY-Y2 hits. shares compounds with NPY2 pot ag. Y1 HEK293-CNG cells, membrane potential fluorescence. activation, % at 3.6 µM. 450 tested, 20% active. AID 1651; in the data active = activation above about 45%;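 also: cells stimulated with submaximal NPY then isoproterenol with phosphodiesterase inhibitor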
NPY-Y1 ag 2 – human NPY-Y1 agonism as NPY-Y2 potentiator counter-screen; 450 tested, 37% active; AID 1702; activation, % at 3.6 µM; shares compounds with NPY2 pot ag; HEK293 Y1-CNGC, membrane potential fluorescence;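 active = activation above the mean of DMSO-only control wells plus 3 SD, cut at about 18% in these data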;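 also: cells stimulated with 1 µM isoproterenol plus the PDE inhibitor Ro 20-1724; 0% = isoproterenol with DMSO and no NPY and 100% = 40 nM NPY; Y1 agonists lower the membrane potential dye signal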
CNGC inh – counter-screen for NPY-Y2 potentiators: inhibitors of CNG channel activity | HEK293-CNG parental, isoproterenol cAMP, membrane potential fluorescence | shares compounds with NPY2 pot ag | inhibition, % at 3.6 µM | 450 tested, 32% active;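 active = inhibition above the control-well mean plus 3 SD of those wells, cut at about 22% in these data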;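 also: 0% = DMSO with isoproterenol and 100% = DMSO without isoproterenol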
NPY-Y2 ag 2 – activates human NPY-Y2 receptor in potentiator counter-screen; AID 1710; shares compounds with NPY2 pot ag; activation, % at 3.6 µM; HEK293 Y2/CNGC cells, membrane potential fluorescence, agonist mode; 450 tested, 56% active;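 active = activation above the mean of solvent-only control wells plus 3 SD, cut at about 10% in these data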;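 also: cells stimulated by isoproterenol with no NPY added so direct agonism is tested; 0% = DMSO with isoproterenol alone and 100% = NPY at EC100 plus isoproterenol; agonism lowers probe fluorescence through less cAMP and CNG channel opening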
* = called active by the depositor; x = no result given. Rule as the data show it, unless noted: active = activation above about 33%; inactive = the rest.

SMILES	NPY-Y1 PAM-ag	NPY2 pot ag	NPY Y1 blocker	Measles CPE	NPY-Y2 antag	Rad51 HR inh	NPY-Y2 confirm	NPY-Y1 counter	NPY-Y1 ag 2	CNGC inh	NPY-Y2 ag 2	others
CC(C)Cc1nc(N2CCN(C(=O)C(C)C)CC2)c(C#N)c2c1CCC2	31*	-9	7	2	10	1	x	x	x	x	x	NPY-Y1 confirm=-22;NPY-Y2 counter=-8;NPY-Y1 ag=-26;NPY-Y2 agonist=-7;CNGC inh 2=-9
Cc1cc(=S)[nH]c2c(C)cccc12	-11	-10	0	6	8	2	x	x	x	x	x
Cc1ccc(CSCCNC(=O)CSCc2ccc([N+](=O)[O-])cc2)cc1	-21	-10	9	9	5	7	x	x	x	x	x
C=CCn1c(=O)c(C(=O)Nc2ccccc2O)c(O)c2ccccc21	16	53*	4	6	4	-5	1	-9	-1	2	6
CC(C)(C)OC(=O)N1CCN(C(=O)Nc2ccc3c(c2)OCCO3)CC1	-13	-8	0	x	x	18	x	x	x	x	x
COC(=O)COc1ccc(S(=O)(=O)N2CCN(c3ccccc3)CC2)cc1	28	30*	-9	x	x	9	15	16	-4	-4	-1
Cc1cc(OCC(O)CN)ccc1Cl (centres undefined)	51*	20	2	x	x	-1	x	x	x	x	x	NPY-Y1 confirm=12;NPY-Y2 counter=9;NPY-Y1 ag=8;NPY-Y2 agonist=18*;CNGC inh 2=5
CC1OC(Nc2ccc(N=Nc3ccccc3)cc2)C(O)C(O)C1O (centres undefined)	38*	16	-9	x	x	-2	x	x	x	x	x	NPY-Y1 confirm=33;NPY-Y2 counter=24;NPY-Y1 ag=27*;NPY-Y2 agonist=37*;CNGC inh 2=16
Cc1cccc2c(N)c3c(nc12)CCCC3 (tested in a mixture with another compound)	33	49*	5	x	x	-6	52*	64*	-1	10	48*
COCCN=c1scc(-c2cccs2)n1/N=C/c1ccc(O)c(O)c1O	54*	32	-3	4	0	-5	x	x	x	x	x	NPY-Y1 confirm=32;NPY-Y2 counter=20;NPY-Y1 ag=29*;NPY-Y2 agonist=9;CNGC inh 2=20
COC(=O)COc1ccc(/C=C2/NC(=O)N(CC(=O)OC)C2=O)cc1	49*	9	-2	x	x	x	x	x	x	x	x	NPY-Y1 confirm=118*;NPY-Y2 counter=90*;NPY-Y1 ag=103*;NPY-Y2 agonist=89*;CNGC inh 2=96*
Cc1cccc(C)c1OCC(O)CN (centres undefined)	-2	-4	-3	4	3	8	x	x	x	x	x
CC(C)Cc1nnc(NC(=O)Cc2ccc([N+](=O)[O-])cc2)s1	3	3	0	14	-1	-6	x	x	x	x	x
CCCOc1ccc(/C(O)=C2/C(=O)C(=O)N(CCCn3ccnc3)C2c2ccc(C)o2)cc1 (centres undefined)	-10	1	x	x	x	-6	x	x	x	x	x
CCN1C(=O)C(F)(CC)C(=O)c2ccccc21 (centres undefined)	2	0	-3	4	1	-7	x	x	x	x	x
Cc1c(-c2ccccc2)[n+](=O)c(-c2ccc(Cl)cc2)c(C)n1[O-]	-2	-9	0	x	x	3	x	x	x	x	x
O=C1C=CC(=O)C(C2=C3C(=O)N(CCc4ccccc4)CC(=O)N3CCC2)=C1	-5	7	4	18	0	-12	x	x	x	x	x
Oc1ccc(O)c(Cc2nc3ccccc3s2)c1	27	29*	-2	x	x	11	6	12	8	11	5
CC1c2[nH]c3ccccc3c2CCN1C(=O)Nc1ccccc1 (centres undefined)	47*	9	-8	10	-1	0	x	x	x	x	x	NPY-Y1 confirm=5;NPY-Y2 counter=5;NPY-Y1 ag=6;NPY-Y2 agonist=0;CNGC inh 2=6
CCOC(=O)C1=C(C)N=C2SC=C(C)N2C1c1ccc(OC)cc1 (centres undefined)	4	-7	12	x	x	-3	x	x	x	x	x
O=[N+]([O-])c1cccc2c(N3CCOCC3)ccnc12	4	40*	0	x	x	x	2	6	5	4	13*
CCN(CC)S(=O)(=O)c1ccc2[nH]cc(C(=O)NCCC3=CCCCC3)c(=O)c2c1	36	34*	-11	19	-4	-1	19	13	13	14	23*
CC(Nc1ccccc1N1CCCCC1)C(=O)N1CCc2ccccc21 (centres undefined)	-8	-10	2	x	x	-1	x	x	x	x	x
c1ccc(-c2nc(-n3ccnc3)nc(-n3ccnc3)n2)cc1	22	21	-4	4	-2	13	x	x	x	x	x
O=C(/C=C/c1cccs1)Nc1nccs1	9	11	-4	x	x	x	x	x	x	x	x
S=c1[nH]nc(COc2ccccc2)n1/N=C/c1ccncc1	-1	4	11	x	x	11	x	x	x	x	x
CCCCC1=CC2=C(c3ccco3)C(=O)C(C)(OC(=O)c3ccc(OC)cc3)C(=O)C2=CN1C1CCCC1 (centres undefined)	x	x	x	x	x	3	x	x	x	x	x
Cc1c(/C=N/Nc2nc3ccccc3[nH]2)c2ccccc2n1C	56*	37	x	x	x	-5	x	x	x	x	x	NPY-Y1 confirm=47*;NPY-Y2 counter=41*;NPY-Y1 ag=35*;NPY-Y2 agonist=43*;CNGC inh 2=34*
CCCOc1ccc(/C=N/Nc2ccc(C(=O)O)cc2)c(OCCC)c1	15	30*	1	x	x	12	13	17	11	9	21*
O=C(CN1CCN(Cc2ccc(Cl)cc2)CC1)N/N=C/c1cccc(F)c1	16	99*	x	x	x	x	-6	-6	-14	3	1
